Tests used:
[1] = Capmatinib/CMN288 pharmacokinetics, inhibition cohort; type: in vivo, human (healthy subjects); details: inhibition cohort, healthy subjects, plasma
Method in brief: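 Inhibition cohort of healthy subjects (n = 27): a single fasted oral 200 mg dose on day 1, then a 4-day washout. Itraconazole 200 mg was given daily on days 5–14, and 200 mg test compound was dosed 1 h after the sixth itraconazole dose (day 10). Plasma was sampled serially to 96 h after each dose and assayed by validated LC-MS/MS (LLOQ ≈1.0 ng/mL). Test/reference ratios are antilogged point estimates with 2-sided 90%CIs.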

[2] = Capmatinib/CMN288 pharmacokinetics, induction cohort; type: in vivo, human (healthy subjects); details: induction cohort, healthy subjects, plasma
Method in brief: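 Healthy subjects (induction cohort, n = 26) received a single fasted oral 400 mg dose on day 1, then a 4-day washout. Rifampicin 600 mg was given daily on days 5–13, with 400 mg test compound coadministered with the sixth dose on day 10. Serial plasma was drawn to 72 h after each dose and frozen <–70°C. Parent and metabolite were measured by validated LC-MS/MS (LLOQ ≈1.0 ng/mL). Ratios are antilogged 90%CIs.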

[3] = single oral capmatinib 200 mg + itraconazole 200 mg/day
[4] = single oral capmatinib 200 mg alone
[5] = single oral capmatinib 400 mg + rifampicin 600 mg/day
[6] = single oral capmatinib 400 mg alone

CNC(=O)c1ccc(-c2nn3c(Cc4ccc5ncccc5c4)cnc3[nH]c2=O)cc1F [CMN288]
CMN288 AUCinf, geometric mean (geometric CV%) [1, 3]: 4290 (42.3) ng · h/mL
CMN288 AUCinf, mean (CV%) [1, 3]: 4600 (35.7) ng · h/mL
CMN288 AUClast, geometric mean (geometric CV%) [1, 3]: 4260 (43.2) ng · h/mL
CMN288 AUClast, mean (CV%) [1, 3]: 4570 (36.0) ng · h/mL
CMN288 Cmax, geometric mean (geometric CV%) [1, 3]: 590 (63.8) ng/mL
CMN288 Cmax, mean (CV%) [1, 3]: 682 (50.8) ng/mL
CMN288 tmax, median (range) [1, 3]: 2.00 (0.983–4.01) h
MR (AUCinf), metabolite-to-parent drug ratio, mean (CV%) [1, 3]: 0.572 (25.1)
MR (AUClast), metabolite-to-parent drug ratio, mean (CV%) [1, 3]: 0.570 (25.6)
MR (Cmax), metabolite-to-parent drug ratio, mean (CV%) [1, 3]: 0.462 (29.2)
CMN288 AUCinf, geometric mean (geometric CV%) [1, 4]: 3640 (36.6) ng · h/mL
CMN288 AUCinf, mean (CV%) [1, 4]: 3870 (35.5) ng · h/mL
CMN288 AUClast, geometric mean (geometric CV%) [1, 4]: 3580 (37.6) ng · h/mL
CMN288 AUClast, mean (CV%) [1, 4]: 3810 (36.2) ng · h/mL
CMN288 Cmax, geometric mean (geometric CV%) [1, 4]: 665 (48.7) ng/mL
CMN288 Cmax, mean (CV%) [1, 4]: 736 (47.0) ng/mL
CMN288 tmax, median (range) [1, 4]: 1.01 (0.968–6.02) h
MR (AUCinf), metabolite-to-parent drug ratio, mean (CV%) [1, 4]: 0.699 (25.4)
MR (AUClast), metabolite-to-parent drug ratio, mean (CV%) [1, 4]: 0.685 (27.5)
MR (Cmax), metabolite-to-parent drug ratio, mean (CV%) [1, 4]: 0.533 (30.5)
CMN288 AUCinf, geometric mean (geometric CV%) [2, 5]: 5110 (31.9) ng · h/mL
CMN288 AUCinf, mean (CV%) [2, 5]: 5360 (32.1) ng · h/mL
CMN288 AUClast, geometric mean (geometric CV%) [2, 5]: 5070 (32.3) ng · h/mL
CMN288 AUClast, mean (CV%) [2, 5]: 5320 (32.5) ng · h/mL
CMN288 Cmax, geometric mean (geometric CV%) [2, 5]: 1570 (39.8) ng/mL
CMN288 Cmax, mean (CV%) [2, 5]: 1690 (38.1) ng/mL
CMN288 tmax, median (range) [2, 5]: 0.998 (0.924–3.00) h
MR (AUCinf), metabolite-to-parent drug ratio, mean (CV%) [2, 5]: 1.37 (26.0)
MR (AUClast), metabolite-to-parent drug ratio, mean (CV%) [2, 5]: 1.35 (25.0)
MR (Cmax), metabolite-to-parent drug ratio, mean (CV%) [2, 5]: 1.17 (28.9)
CMN288 AUCinf, geometric mean (geometric CV%) [2, 6]: 7420 (28.4) ng · h/mL
CMN288 AUCinf, mean (CV%) [2, 6]: 7710 (30.1) ng · h/mL
CMN288 AUClast, geometric mean (geometric CV%) [2, 6]: 7310 (28.4) ng · h/mL
CMN288 AUClast, mean (CV%) [2, 6]: 7600 (30.2) ng · h/mL
CMN288 Cmax, geometric mean (geometric CV%) [2, 6]: 1500 (41.4) ng/mL
CMN288 Cmax, mean (CV%) [2, 6]: 1610 (39.2) ng/mL
CMN288 tmax, median (range) [2, 6]: 0.994 (0.957–3.00) h
MR (AUCinf), metabolite-to-parent drug ratio, mean (CV%) [2, 6]: 0.634 (25.2)
MR (AUClast), metabolite-to-parent drug ratio, mean (CV%) [2, 6]: 0.627 (25.1)
MR (Cmax), metabolite-to-parent drug ratio, mean (CV%) [2, 6]: 0.492 (30.8)

Reference: PMC10092221 (Journal of Clinical Pharmacology, 2022)
